From ChEMBL document CHEMBL1649361, “Pyridone and tetramic acid alkaloids from the spider pathogenic fungus Torrubiella sp. BCC 2165” (J Nat Prod, 2010)
pIC50: −log10 of the molar value. The source made the active and inactive calls. The calls are words filed in the database; no cut-off is given here.

Assays:
NCI-H187 = test: Cytotoxicity against human NCI-H187 cells by resazurin microplate assay; type: functional, cell-based
How it was run: (§1)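 Resazurin microplate assay on human cancer lines: KB (oral epidermoid carcinoma), MCF-7 (breast cancer) and NCI-H187 (small-cell lung cancer). IC50 values were read from the assay, with doxorubicin hydrochloride as the reference standard.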

KB [1] = test: Cytotoxicity against human KB cells by resazurin microplate assay; type: functional, cell-based; how it was run: as §1
MCF7 [2] = test: Cytotoxicity against human MCF7 cells by resazurin microplate assay; type: functional, cell-based; how it was run: as §1
Plasmodium falciparum = test: Antimalarial activity against multidrug-resistant Plasmodium falciparum K1 by microculture radioisotope technique; type: functional, organism-based
MCF7 [3] = test: Cytotoxicity against human MCF7 cells at 50 ug/ml by resazurin microplate assay; type: functional, cell-based
How it was run: (§2)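 Single-concentration test at 50 µg/mL (119 µM) by resazurin microplate assay on human KB (oral epidermoid carcinoma) or MCF-7 (breast cancer) cells, with doxorubicin hydrochloride as the reference standard.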

[4] = tested on: Mycobacterium tuberculosis; test: Antimycobacterial activity against Mycobacterium tuberculosis H37Ra by GFPMA assay; type: functional, organism-based
KB [5] = test: Cytotoxicity against human KB cells at 50 ug/ml by resazurin microplate assay; type: functional, cell-based; how it was run: as §2
Vero = test: Cytotoxicity against african freen monkey Vero cells by green fluorescent protein microplate assay; conditions: Chlorocebus sabaeus

SMILES	Activity (NCI-H187)	Activity (MCF7 [2])	pIC50 (Plasmodium falciparum)	pIC50 (NCI-H187)	pIC50 (KB [1])	other results
CCC(/C=C/C=C/C=C/C(=O)c1c(O)c([C@]2(O)CC[C@@H](O)CC2)c[nH]c1=O)CO (stereo not given in full)	inactive	inactive	–	–	–	Activity (KB [1]): inactive
C[C@H]1[C@@H](O)O[C@@H]2O[C@@]3(C)CC[C@H]4[C@H](C)CC[C@@H]1[C@@]24OO3 [ARTENIMOL]	–	–	8.40	–	–	–
COc1cccc2c1C(=O)c1c(O)c3c(c(O)c1C2=O)C[C@@](O)(C(=O)CO)C[C@@H]3O[C@H]1C[C@H](N)[C@H](O)[C@H](C)O1 [DOXORUBICIN]	–	–	–	7.01	6.43	–
CCC(/C=C/C=C/C=C/C(=O)c1c(O)c([C@]2(O)CC[C@@H](O)CC2)cn(O)c1=O)CO (stereo not given in full) [TORRUBIELLONE A]	–	–	5.09	4.16	–	Activity (MCF7 [3]): inactive; Activity [4]: inactive; Activity (KB [5]): inactive; pIC50 (Vero): 4.06
CCC(/C=C/C=C/C=C/C(O)=C1\C(=O)NC(Cc2ccc(O)cc2)C1=O)CO (stereo not given) [TORRUBIELLONE D]	inactive	inactive	–	–	4.36	–
